# Assay results taken from ChEMBL document CHEMBL1629506, “Design, synthesis and structure-activity relationship study of novel pyrazole-based heterocycles as potential antitumor agents” (Eur J Med Chem, 2010).
# Tests used:
# OVCAR-3 = assay: Growth inhibition of human OVCAR3 cells after 48 hrs by sulforhodamine B assay; format: functional; settings: OVCAR-3, 48 h
# Summary of the method: (§1)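 Cells were plated at 5000–40,000 cells/well, depending on doubling time, and preincubated 24 h at 37 °C in 5% CO2. Time-zero plates were TCA-fixed at drug addition. Compounds were dissolved in DMSO and tested at five concentrations (10-fold or ½-log dilutions) for 48 h. Cells were fixed with cold TCA, stained with 0.4% sulforhodamine B and read at 515 nm. GI50 was taken as the concentration giving 50% growth.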
# [1] = Growth inhibition of human Hs 578T cells after 48 hrs by sulforhodamine B assay; format: functional; summary of the method: as §1
# OVCAR-8 = assay: Growth inhibition of human OVCAR8 cells after 48 hrs by sulforhodamine B assay; format: functional; settings: OVCAR-8, 48 h; summary of the method: as §1
# MCF7 = assay: Growth inhibition of human MCF7 cells after 48 hrs by sulforhodamine B assay; format: functional; settings: MCF7, 48 h; summary of the method: as §1
# IGROV-1 = assay: Growth inhibition of human IGROV1 cells after 48 hrs by sulforhodamine B assay; format: functional; settings: IGROV-1, 48 h; summary of the method: as §1
# T47D = assay: Growth inhibition of human T47D cells after 48 hrs by sulforhodamine B assay; format: functional; summary of the method: as §1
# MDA-MB-435 = assay: Growth inhibition of human MDA-MB-435 cells after 48 hrs by sulforhodamine B assay; format: functional; settings: MDA-MB-435, 48 h; summary of the method: as §1
# OVCAR-5 = assay: Growth inhibition of human OVCAR5 cells after 48 hrs by sulforhodamine B assay; format: functional; settings: OVCAR-5, 48 h; summary of the method: as §1
# BT-549 = assay: Growth inhibition of human BT549 cells after 48 hrs by sulforhodamine B assay; format: functional; settings: BT-549, 48 h; summary of the method: as §1
# OVCAR-4 = assay: Growth inhibition of human OVCAR4 cells after 48 hrs by sulforhodamine B assay; format: functional; settings: OVCAR-4, 48 h; summary of the method: as §1
# SK-OV-3 = assay: Growth inhibition of human SKOV3 cells after 48 hrs by sulforhodamine B assay; format: functional; settings: SK-OV-3, 48 h; summary of the method: as §1
# MDA-MB-231 = assay: Growth inhibition of human MDA-MB-231cells after 48 hrs by sulforhodamine B assay; format: functional; settings: MDA-MB-231, 48 h; summary of the method: as §1
# NCI/ADR-RES = assay: Growth inhibition of human NCI/ADR-RES cells after 48 hrs by sulforhodamine B assay; format: functional; summary of the method: as §1
# Rattus norvegicus [2] = assay: Antiestrogenic activity in Sprague-Dawley rat assessed as reduction in estradiol induced uterine weight upto 0.06 ug, po after 8 days; format: functional; parameters: scale not given: the % may be the effect or the level left
# Summary of the method: (§2)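 Immature ovariectomized female Sprague-Dawley rats (~55 g), groups of 12. Estradiol 0.03–0.05 given s.c. daily for 7 days, with test compound or letrozole reference at various doses up to 0.06 per animal, given orally in 0.5% carboxymethylcellulose. Controls received estradiol alone. Uterine weights were taken on day 8 and group means expressed as % reduction versus estradiol-only controls. Potency was taken relative to letrozole.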
# MDA-N = assay: Growth inhibition of human MDA-N cells after 48 hrs by sulforhodamine B assay; format: functional; summary of the method: as §1
# Rattus norvegicus [3] = assay: Antiestrogenic activity in Sprague-Dawley rat assessed as reduction in estradiol induced uterine weight 0.06 ug, po after 8 days relative to letrozole; format: functional; summary of the method: as §2
# [4] = Acute toxicity in mouse after 24 hrs; format: organism-based; settings: in vivo
# Summary of the method: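 Adult mice of both sexes, acclimatized 1 week (12 h light/dark, 21–23 °C), fasted 12 h before dosing. 30 mice in 6 groups of 5 each got a single oral gavage dose, at different dose levels, of a fine-powder aqueous suspension. LD50 was determined, with values as group means of five mice.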
Compound,GI50 (OVCAR-3) [µM],GI50 [1] [µM],GI50 (OVCAR-8) [µM],GI50 (MCF7) [µM],GI50 (IGROV-1) [µM],GI50 (T47D) [µM],GI50 (MDA-MB-435) [µM],GI50 (OVCAR-5) [µM],GI50 (BT-549) [µM],GI50 (OVCAR-4) [µM],GI50 (SK-OV-3) [µM],GI50 (MDA-MB-231) [µM],GI50 (NCI/ADR-RES) [µM],Activity (Rattus norvegicus [2]) [%],GI50 (MDA-N) [µM],potency ratio vs letrozole (Rattus norvegicus [3]),LD50 at 24 h [4] [mg/kg]
N#Cc1c(-c2nnc(-c3ccccc3)c3cn(-c4ccccc4)nc23)nn(-c2ccccc2)c1-c1ccccc1,93.8,31.8,68,9.53,94.8,21.8,31.8,> 100,21.8,63,32.8,8.84,> 100,32.59,31.2,,
N#Cc1c(-c2nnc(-c3ccccc3)c3nn(-c4ccc(Cl)cc4)cc23)nn(-c2ccccc2)c1-c1ccccc1,> 100,16.8,9.23,43.8,93.4,38,23.8,8.94,38.8,5.49,> 100,6.42,2.28,,63.8,,
CN(C)/C=C/C(=O)c1nn(-c2ccccc2)c(-c2ccccc2)c1C#N,98.8,> 100,75.8,39.8,98,30.2,> 100,> 100,31.1,63.8,23.8,50.4,90.6,41.98,45.4,1.93,232
Cc1nnc(-c2nn(-c3ccccc3)c(-c3ccccc3)c2C#N)c2cn(-c3ccccc3)nc12,96.8,1.39,> 100,8.46,92,9.14,> 100,> 100,96.8,56.4,36.8,> 100,> 100,23.97,38.4,1.1,32.5
CCOC(=O)c1nn(-c2ccccc2)cc1C(=O)c1nn(-c2ccccc2)c(-c2ccccc2)c1C#N,,,> 100,5.49,> 100,> 100,> 100,,31.8,> 100,,,> 100,23.98,38.4,1.1,122
CCOC(=O)c1nn(-c2ccc(Cl)cc2)cc1C(=O)c1nn(-c2ccccc2)c(-c2ccccc2)c1C#N,> 100,65,65.8,> 100,93.2,> 100,71.8,61.2,39.8,45.8,30.8,> 100,> 100,34.86,62.3,1.61,143
CCOC(=O)c1nn(-c2ccc(C)cc2)cc1C(=O)c1nn(-c2ccccc2)c(-c2ccccc2)c1C#N,91.8,> 100,9.18,> 100,94.8,> 100,> 100,> 100,> 100,5.46,> 100,> 100,> 100,42.83,> 100,1.96,274
N#Cc1c(-c2nnc(O)c3nn(-c4ccccc4)cc23)nn(-c2ccccc2)c1-c1ccccc1,> 100,46.8,61.5,> 100,92.2,2.95,21.8,61.8,44.8,26.4,36.8,6.21,2.76,32.86,13.8,1.51,114
N#Cc1c(-c2nnc(O)c3nn(-c4ccc(Cl)cc4)cc23)nn(-c2ccccc2)c1-c1ccccc1,33.4,> 100,3.23,> 100,91.3,> 100,> 100,32.8,> 100,4.38,30.8,> 100,> 100,23.76,> 100,1.09,322
N#Cc1c(C(=O)c2cn(-c3ccc(Cl)cc3)nc2C(=O)Nc2ccccc2)nn(-c2ccccc2)c1-c1ccccc1,23.8,8.84,> 100,> 100,99.5,33,2.03,> 100,11.8,28.4,9.42,> 100,> 100,34.87,> 100,1.61,101
Cc1ccc(-n2cc(C(=O)c3nn(-c4ccccc4)c(-c4ccccc4)c3C#N)c(C(=O)Nc3ccccc3)n2)cc1,7.66,63.2,9.52,34.4,16.6,30.8,2.23,9.72,> 100,7.56,9.42,6.27,2.48,34.65,5.49,1.6,122
N#Cc1c(C(=O)c2cn(-c3ccccc3)nc2-c2ccccc2)nn(-c2ccccc2)c1-c1ccccc1,4.94,> 100,9.83,33.3,> 100,28,61,6.23,1.12,5.49,> 100,49.8,98,23.54,3.36,1.08,122
Cc1ccc(-n2cc(C(=O)c3nn(-c4ccccc4)c(-c4ccccc4)c3C#N)c(C(=O)c3nn(-c4ccccc4)c(-c4ccccc4)c3C#N)n2)cc1,99.8,37.4,20.3,0.061,0.022,25.7,> 100,36.8,2.47,30.4,38.8,> 100,> 100,32.43,26.8,1.49,211
N#Cc1c(-c2nnc(-c3nn(-c4ccccc4)c(-c4ccccc4)c3C#N)c3nn(-c4ccccc4)cc23)nn(-c2ccccc2)c1-c1ccccc1,7.26,94.4,9.82,17.8,13.3,81,> 100,9.12,11.8,7.46,5.72,52.4,24.5,34.87,> 100,1.61,222
N#Cc1c(-c2nnc(-c3nn(-c4ccccc4)c(-c4ccccc4)c3C#N)c3nn(-c4ccc(Cl)cc4)cc23)nn(-c2ccccc2)c1-c1ccccc1,95.8,9.72,61.8,9.42,98,16,9.2,> 100,1.02,43.8,36.8,7.9,7.46,43.41,2.26,2,112
